Assay results collected from several papers.
Each line is one published result; the experiments were not run side by side.
Action: agonist
GPR84: G-protein coupled receptor 84 (GPR84, Homo sapiens, UniProt Q9NQS5)
MC3R: Melanocortin receptor 3 (MC3R, Homo sapiens, UniProt P41968)
DRD2: D(2) dopamine receptor (DRD2, Homo sapiens, UniProt P14416)
AVPR2: Vasopressin V2 receptor (AVPR2, Homo sapiens, UniProt P30518)
Neuromedin-U receptor 2: Neuromedin-U receptor 2 (Mus musculus, UniProt Q8BZ39)
Peroxisome proliferator-activated receptor alpha: Peroxisome proliferator-activated receptor alpha (Rattus norvegicus, UniProt P37230)

target	read-out	method	EC50	Compound
GPR84	cAMP		389 nM	O=c1cc(NCCc2cccc(F)c2)[nH]c(=O)[nH]1
Bombesin receptor subtype-3 (Brs3, Rattus norvegicus, UniProt Q8K418)	calcium signal	fluorescence	110 nM	C[C@H](NC(=O)Cc1ccccc1)C(=O)N[C@H](Cc1c[nH]c2ccccc12)C(=O)NCCc1ccccc1
GPR84	cAMP		1500 nM	O=Nc1c(NCCCc2ccccc2)[nH]c(=O)[nH]c1=O
MC3R	cAMP		2400 nM	CC(=O)N[C@H]1CSSC[C@@H](C(=O)N[C@@H](Cc2c[nH]c3ccccc23)C(N)=O)NC(=O)[C@@H](Cc2ccccc2)NC(=O)[C@H](CCCNC(=N)N)NC1=O
MC3R	cAMP		165 nM	CCCC[C@H](NC(=O)[C@H](CO)NC(=O)[C@H](Cc1ccc(O)cc1)NC(=O)[C@H](CO)NC(C)=O)C(=O)N[C@@H](CCC(=O)O)C(=O)N[C@@H](Cc1c[nH]cn1)C(=O)N[C@@H](C)C(=O)N[C@@H](CCCNC(=N)N)C(=O)N[C@@H](Cc1c[nH]c2ccccc12)C(=O)NCC(=O)N[C@@H](CCCCN)C(=O)N1CCC[C@H]1C(=O)N[C@H](C(=O)NCC(=O)N[C@@H](CCCCN)C(=O)N[C@@H](CCCCN)C(=O)N[C@@H](CCCNC(=N)N)C(N)=O)C(C)C
GPR84	cAMP		20.9 nM	CCCCCCCCCCNc1cc(O)nc(O)n1
DRD2	cAMP	luciferase	28 nM	CNc1nc2cc(OCCCCN3CCN(c4cccc5ccc(C)nc45)CC3)ccc2s1
AVPR2	cAMP	TR-FRET	0.024 nM	NCCCC[C@H](NC(=O)[C@@H]1CCCN1C(=O)[C@@H]1CSSC[C@H](N)C(=O)N[C@@H](Cc2ccc(O)cc2)C(=O)N[C@@H](Cc2ccccc2)C(=O)N[C@@H](CCC(N)=O)C(=O)N[C@@H](CC(N)=O)C(=O)N1)C(=O)NCC(N)=O
Neuromedin-U receptor 2	β-arrestin recruitment		0.331 nM	CC(C)C[C@H](NC(=O)[C@H](Cc1ccccc1)NC(=O)[C@H](Cc1ccc(O)cc1)NC(=O)CNC(=O)[C@H](CCCNC(=N)N)NC(=O)[C@H](CO)NC(=O)[C@H](CCC(N)=O)NC(=O)[C@H](CO)NC(=O)[C@H](C)NC(=O)[C@H](Cc1ccccc1)NC(=O)[C@@H]1CCCN1C(=O)[C@H](CO)NC(=O)[C@H](CCC(N)=O)NC(=O)[C@H](Cc1ccccc1)NC(=O)[C@H](CCC(=O)O)NC(=O)[C@H](CCC(=O)O)NC(=O)[C@H](CC(=O)O)NC(=O)[C@@H](NC(=O)[C@H](CCCNC(=N)N)NC(=O)[C@@H](N)Cc1ccccc1)C(C)C)C(=O)N[C@@H](Cc1ccccc1)C(=O)N[C@@H](CCCNC(=N)N)C(=O)N1CCC[C@H]1C(=O)N[C@@H](CCCNC(=N)N)C(=O)N[C@@H](CC(N)=O)C(N)=O
DRD2	β-arrestin recruitment		160 nM	FC(F)(F)c1nc2cc(OCCCCN3CCN(c4cccc(Cl)c4Cl)CC3)ccc2s1
Adenosine receptor A3 (ADORA3, Homo sapiens, UniProt P0DMS8)	cAMP		2000 nM	CC(C)=CCNc1ncnc2c1ncn2[C@@H]1O[C@H](CO)[C@@H](O)[C@H]1O
Neuromedin-U receptor 2	β-arrestin recruitment		8.32 nM	CC(C)C[C@H](NC(=O)[C@H](Cc1ccccc1)NC(=O)[C@@H](N)Cc1ccc(O)cc1)C(=O)N[C@@H](Cc1ccccc1)C(=O)N[C@@H](CCCNC(=N)N)C(=O)N1CCC[C@H]1C(=O)N[C@@H](CCCNC(=N)N)C(=O)N[C@@H](CC(N)=O)C(N)=O
Peroxisome proliferator-activated receptor alpha	reporter gene	luciferase	122000 nM	Cc1ccc(C)c(OCCCC(C)(C)C(=O)O)c1
GPR84	cAMP		30.2 nM	CCCCCCCCCNc1cc(=O)[nH]c(=O)[nH]1
Peroxisome proliferator-activated receptor alpha	reporter gene	luciferase	194000 nM	CC(C)(Oc1ccc(C(=O)c2ccc(Cl)cc2)cc1)C(=O)O
GPR84	cAMP		372 nM	O=c1[nH]c(NCCc2ccc(Br)cc2)c(Br)c(=O)[nH]1
AVPR2	cAMP	TR-FRET	28 nM	NCCCC[C@H](NC(=O)[C@@H]1CCCN1C(=O)[C@@H]1CSSC[C@H](NC(=O)CNC(=O)CNC(=O)CN)C(=O)N[C@@H](Cc2ccc(O)cc2)C(=O)N[C@@H](Cc2ccccc2)C(=O)N[C@@H](CCC(N)=O)C(=O)N[C@@H](CC(N)=O)C(=O)N1)C(=O)NCC(N)=O
